The text below walks through data of ChEMBL document CHEMBL5696442, “Discovery of type II inhibitors of TGFβ-activated kinase 1 (TAK1) and mitogen-activated protein kinase kinase kinase kinase 2 (MAP4K2)” (J Med Chem, 2015).

What all share (type): cell-based
In experiment [1] the target is Tyrosine-protein kinase Fer (Homo sapiens, UniProt P16591). Description: Inhibition of FER Lys1 labeling site harbouring TSVAVKTCKEDLPQELKin human A-375 cells at 0.05 uM by KiNativ Profiling analysis relative to control.
Experiment [2] has as its target Calcium/calmodulin-dependent protein kinase kinase 2 (Homo sapiens) (UniProt Q96RR4). Description: Inhibition of CaMKK2 Lys1 labeling site in human A-375 cells at 5 uM by KiNativ Profiling analysis relative to control. In a few lines: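 Live A375 melanoma cells were treated with compound at 5 or 0.5 μM. The cells were then lysed, and the lysates were labeled with a lysine-reactive ATP or ADP-biotin acyl probe (KiNativ). Inhibition is the compound's protection of each kinase labeling-site peptide from probe labeling, relative to untreated control.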

The target in experiment [3] is Serine/threonine-protein kinase ATR (Homo sapiens) (UniProt Q13535). The experiment in a line: Inhibition of ATR ATP labeling site in human A-375 cells at 0.05 uM by KiNativ Profiling analysis relative to control.
Serine/threonine-protein kinase ATR (Homo sapiens), sequence (Q13535 whole entry, looked up): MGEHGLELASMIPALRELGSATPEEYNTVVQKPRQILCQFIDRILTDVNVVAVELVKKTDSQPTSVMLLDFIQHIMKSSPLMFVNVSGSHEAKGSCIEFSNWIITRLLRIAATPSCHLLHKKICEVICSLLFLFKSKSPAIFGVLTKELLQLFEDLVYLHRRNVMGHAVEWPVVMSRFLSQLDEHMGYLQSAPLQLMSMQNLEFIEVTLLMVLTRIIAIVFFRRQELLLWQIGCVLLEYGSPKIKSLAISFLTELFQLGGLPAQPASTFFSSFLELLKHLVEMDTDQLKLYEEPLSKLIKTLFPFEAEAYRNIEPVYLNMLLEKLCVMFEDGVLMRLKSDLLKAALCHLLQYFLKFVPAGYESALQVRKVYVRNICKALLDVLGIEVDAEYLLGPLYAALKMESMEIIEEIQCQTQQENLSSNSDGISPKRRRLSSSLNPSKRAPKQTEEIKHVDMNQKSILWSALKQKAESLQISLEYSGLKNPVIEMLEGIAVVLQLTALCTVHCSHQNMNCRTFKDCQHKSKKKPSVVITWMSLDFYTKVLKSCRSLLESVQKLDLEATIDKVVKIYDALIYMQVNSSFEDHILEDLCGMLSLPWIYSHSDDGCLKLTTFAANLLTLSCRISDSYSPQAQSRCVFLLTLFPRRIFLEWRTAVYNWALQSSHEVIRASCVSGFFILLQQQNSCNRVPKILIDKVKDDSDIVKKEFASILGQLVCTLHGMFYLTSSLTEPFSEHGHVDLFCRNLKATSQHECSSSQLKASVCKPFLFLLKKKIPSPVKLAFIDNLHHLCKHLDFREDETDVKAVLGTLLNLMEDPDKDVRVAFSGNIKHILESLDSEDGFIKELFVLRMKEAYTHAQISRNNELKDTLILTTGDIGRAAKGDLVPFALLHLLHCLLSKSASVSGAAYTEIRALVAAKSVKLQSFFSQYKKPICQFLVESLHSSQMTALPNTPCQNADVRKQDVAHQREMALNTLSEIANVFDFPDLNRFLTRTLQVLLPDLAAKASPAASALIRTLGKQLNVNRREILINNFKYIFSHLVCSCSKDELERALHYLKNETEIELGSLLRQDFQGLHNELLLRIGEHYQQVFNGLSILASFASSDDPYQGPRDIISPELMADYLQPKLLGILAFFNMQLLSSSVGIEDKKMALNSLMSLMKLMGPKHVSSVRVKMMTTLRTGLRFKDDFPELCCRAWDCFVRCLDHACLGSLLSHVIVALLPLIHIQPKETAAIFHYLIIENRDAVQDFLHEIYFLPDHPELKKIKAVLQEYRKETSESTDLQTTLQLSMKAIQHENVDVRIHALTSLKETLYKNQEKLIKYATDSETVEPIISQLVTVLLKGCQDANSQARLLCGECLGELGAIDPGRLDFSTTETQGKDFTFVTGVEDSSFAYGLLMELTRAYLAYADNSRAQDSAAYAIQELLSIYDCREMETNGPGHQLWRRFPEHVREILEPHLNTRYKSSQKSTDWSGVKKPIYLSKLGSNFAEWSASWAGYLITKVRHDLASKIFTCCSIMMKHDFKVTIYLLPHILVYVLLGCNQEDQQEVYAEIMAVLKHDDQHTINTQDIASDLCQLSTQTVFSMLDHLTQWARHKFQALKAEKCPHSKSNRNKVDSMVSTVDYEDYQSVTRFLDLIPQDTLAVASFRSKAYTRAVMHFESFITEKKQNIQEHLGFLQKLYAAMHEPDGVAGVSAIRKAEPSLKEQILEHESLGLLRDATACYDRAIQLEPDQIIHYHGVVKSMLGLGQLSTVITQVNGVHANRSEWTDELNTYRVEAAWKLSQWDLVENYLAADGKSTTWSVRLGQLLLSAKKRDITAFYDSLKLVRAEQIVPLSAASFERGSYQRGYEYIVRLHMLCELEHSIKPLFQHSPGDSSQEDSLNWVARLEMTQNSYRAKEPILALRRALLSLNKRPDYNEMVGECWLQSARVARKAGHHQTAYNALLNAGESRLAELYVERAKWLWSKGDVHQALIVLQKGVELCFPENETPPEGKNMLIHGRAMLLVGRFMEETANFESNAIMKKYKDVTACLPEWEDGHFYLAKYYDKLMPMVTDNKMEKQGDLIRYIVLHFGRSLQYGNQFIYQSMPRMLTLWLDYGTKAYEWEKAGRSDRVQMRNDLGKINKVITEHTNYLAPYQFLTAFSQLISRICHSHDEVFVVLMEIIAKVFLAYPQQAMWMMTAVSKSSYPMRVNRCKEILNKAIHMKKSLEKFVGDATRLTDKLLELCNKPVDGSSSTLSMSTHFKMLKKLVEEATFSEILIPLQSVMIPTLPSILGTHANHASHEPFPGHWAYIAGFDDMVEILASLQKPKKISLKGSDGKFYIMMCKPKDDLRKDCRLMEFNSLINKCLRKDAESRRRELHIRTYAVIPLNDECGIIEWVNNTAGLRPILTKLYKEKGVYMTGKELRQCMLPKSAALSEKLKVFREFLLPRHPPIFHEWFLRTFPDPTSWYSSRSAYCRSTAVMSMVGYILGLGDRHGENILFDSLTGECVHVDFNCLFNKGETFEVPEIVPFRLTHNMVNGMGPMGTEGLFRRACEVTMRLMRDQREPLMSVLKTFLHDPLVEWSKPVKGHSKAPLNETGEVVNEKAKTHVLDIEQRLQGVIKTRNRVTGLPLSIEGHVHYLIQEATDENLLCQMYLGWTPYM
Experiment [4] deals with Serine/threonine-protein kinase 26 (Homo sapiens) (UniProt Q9P289). Description: Inhibition of MST4 Lys2 labeling site in human A-375 cells at 0.5 uM by KiNativ Profiling analysis relative to control.
Serine/threonine-protein kinase 26 (Homo sapiens), sequence (Q9P289 2-416 limits assumed): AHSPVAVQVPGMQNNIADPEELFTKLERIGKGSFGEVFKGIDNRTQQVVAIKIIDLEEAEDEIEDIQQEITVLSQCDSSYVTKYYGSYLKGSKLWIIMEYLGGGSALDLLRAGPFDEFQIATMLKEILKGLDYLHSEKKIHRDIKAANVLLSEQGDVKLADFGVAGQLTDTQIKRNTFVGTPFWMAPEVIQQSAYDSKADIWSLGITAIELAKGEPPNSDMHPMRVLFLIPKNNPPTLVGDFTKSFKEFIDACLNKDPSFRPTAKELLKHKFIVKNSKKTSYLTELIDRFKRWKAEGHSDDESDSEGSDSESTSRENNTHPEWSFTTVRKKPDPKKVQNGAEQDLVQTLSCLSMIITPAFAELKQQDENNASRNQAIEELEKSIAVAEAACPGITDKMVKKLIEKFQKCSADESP
The target of experiment [5] is Serine/threonine-protein kinase Chk2 (Homo sapiens) (UniProt O96017). The experiment in a line: Inhibition of CHK2 Lys1 labeling site in human A-375 cells at 0.05 uM by KiNativ Profiling analysis relative to control.
Serine/threonine-protein kinase Chk2 (Homo sapiens), sequence (O96017 whole entry): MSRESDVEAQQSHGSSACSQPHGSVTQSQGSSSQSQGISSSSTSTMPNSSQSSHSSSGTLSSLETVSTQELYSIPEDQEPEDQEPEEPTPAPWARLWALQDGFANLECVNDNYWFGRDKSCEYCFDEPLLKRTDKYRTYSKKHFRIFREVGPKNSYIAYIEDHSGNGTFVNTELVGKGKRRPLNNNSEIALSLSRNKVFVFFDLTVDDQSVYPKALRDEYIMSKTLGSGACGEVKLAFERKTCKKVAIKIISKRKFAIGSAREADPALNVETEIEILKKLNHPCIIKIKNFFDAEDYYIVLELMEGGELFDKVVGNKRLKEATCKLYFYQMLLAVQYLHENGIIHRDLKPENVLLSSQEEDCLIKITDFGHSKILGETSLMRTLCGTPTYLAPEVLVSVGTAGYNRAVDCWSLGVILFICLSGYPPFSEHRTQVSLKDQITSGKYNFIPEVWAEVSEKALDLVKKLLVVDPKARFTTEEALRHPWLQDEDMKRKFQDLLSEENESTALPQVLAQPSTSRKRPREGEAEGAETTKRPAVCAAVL
Experiment [6] concerns the target T1, Ephrin type-B receptor 4 (Homo sapiens) (UniProt P54760).
T1 sequence (whole entry): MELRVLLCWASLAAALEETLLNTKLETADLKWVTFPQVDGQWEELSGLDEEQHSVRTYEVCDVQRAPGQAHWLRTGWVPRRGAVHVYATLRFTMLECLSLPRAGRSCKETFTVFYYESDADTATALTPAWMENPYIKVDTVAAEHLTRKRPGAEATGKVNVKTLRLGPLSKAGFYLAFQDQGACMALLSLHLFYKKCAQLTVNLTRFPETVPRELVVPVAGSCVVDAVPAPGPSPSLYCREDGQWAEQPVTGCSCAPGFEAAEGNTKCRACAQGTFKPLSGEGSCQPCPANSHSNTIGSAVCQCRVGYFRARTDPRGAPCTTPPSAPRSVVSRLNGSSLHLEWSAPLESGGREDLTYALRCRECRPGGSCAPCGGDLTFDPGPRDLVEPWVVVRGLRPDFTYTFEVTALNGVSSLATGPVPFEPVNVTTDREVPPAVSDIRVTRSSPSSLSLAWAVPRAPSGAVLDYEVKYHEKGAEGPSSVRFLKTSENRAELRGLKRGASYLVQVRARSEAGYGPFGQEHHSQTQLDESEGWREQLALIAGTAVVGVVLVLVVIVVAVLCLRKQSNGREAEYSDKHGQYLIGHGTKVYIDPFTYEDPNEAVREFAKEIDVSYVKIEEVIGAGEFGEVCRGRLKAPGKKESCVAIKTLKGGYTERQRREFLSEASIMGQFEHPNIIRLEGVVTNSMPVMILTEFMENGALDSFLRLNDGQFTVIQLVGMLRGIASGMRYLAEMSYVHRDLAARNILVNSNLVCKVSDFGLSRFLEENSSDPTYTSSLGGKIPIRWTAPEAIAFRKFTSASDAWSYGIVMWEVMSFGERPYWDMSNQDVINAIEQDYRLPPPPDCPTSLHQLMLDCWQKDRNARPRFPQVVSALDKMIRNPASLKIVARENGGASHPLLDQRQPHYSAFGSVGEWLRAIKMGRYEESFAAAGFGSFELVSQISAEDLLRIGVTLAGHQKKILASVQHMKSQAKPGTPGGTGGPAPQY
Description: Inhibition of EphB4 ACT labeling site in human A-375 cells at 0.5 uM by KiNativ Profiling analysis relative to control. In a few lines:
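Live A375 melanoma cells were treated with compound at 0.5 or 5 μM, then lysed. Lysates were labeled with a lysine-reactive ATP or ADP-biotin probe. The read-out was protection of each kinase probe-labeling site from labeling, relative to control.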

The target in experiment [7] is Cyclin-dependent kinase 18 (Homo sapiens) (UniProt Q07002). Description: Inhibition of PCTAIRE3 Lys1 labeling site harbouringSKLTENLVALKEIR in human A-375 cells at 0.05 uM by KiNativ Profiling analysis relative to control.
Experiment [8] deals with T2, Mitogen-activated protein kinase kinase kinase 2 (Homo sapiens) (UniProt Q9Y2U5).
T2 sequence (whole entry): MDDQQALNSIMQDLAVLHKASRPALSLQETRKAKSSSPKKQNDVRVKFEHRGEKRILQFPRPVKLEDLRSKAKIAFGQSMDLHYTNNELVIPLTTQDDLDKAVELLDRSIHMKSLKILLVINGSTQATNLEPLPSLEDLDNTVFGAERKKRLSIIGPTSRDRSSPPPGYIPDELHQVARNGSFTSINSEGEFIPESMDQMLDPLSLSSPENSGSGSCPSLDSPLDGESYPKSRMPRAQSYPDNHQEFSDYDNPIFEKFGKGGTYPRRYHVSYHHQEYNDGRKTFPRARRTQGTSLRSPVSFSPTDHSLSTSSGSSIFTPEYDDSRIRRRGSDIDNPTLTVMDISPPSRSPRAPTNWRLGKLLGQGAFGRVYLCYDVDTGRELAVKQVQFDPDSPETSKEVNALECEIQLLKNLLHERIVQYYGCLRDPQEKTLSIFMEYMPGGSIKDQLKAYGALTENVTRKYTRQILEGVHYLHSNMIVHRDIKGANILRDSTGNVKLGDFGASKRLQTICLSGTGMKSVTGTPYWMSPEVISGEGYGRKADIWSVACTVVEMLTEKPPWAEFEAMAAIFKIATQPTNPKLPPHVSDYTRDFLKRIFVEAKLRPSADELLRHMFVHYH
The experiment in a line: Inhibition of MAP3K2 Lys2 labeling site in human A-375 cells at 5 uM by KiNativ Profiling analysis relative to control.

Experiment [9] concerns the target Cyclin-dependent kinase 11B (Homo sapiens) (UniProt P21127). Description: Inhibition of PITSLRE Lys2 labeling site in human A-375 cells at 0.05 uM by KiNativ Profiling analysis relative to control.
Experiment [10] has as its target RAC-beta serine/threonine-protein kinase (Homo sapiens) (UniProt P31751). The experiment in a line: Inhibition of AKT2 ATP Loop labeling site in human A-375 cells at 0.5 uM by KiNativ Profiling analysis relative to control. In a few lines: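 Live A375 melanoma cells were treated with compound at 5 or 0.5 μM, then lysed. The lysates were labeled with a lysine-reactive ATP or ADP-biotin probe. Kinase protection from probe labeling was measured by KiNativ.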

The structures appear in SMILES notation.

By inhibition is commonly meant the change of the read-out against control, counted positive when it falls.

Cyclin-dependent kinase 11B (Homo sapiens), sequence (P21127 whole entry): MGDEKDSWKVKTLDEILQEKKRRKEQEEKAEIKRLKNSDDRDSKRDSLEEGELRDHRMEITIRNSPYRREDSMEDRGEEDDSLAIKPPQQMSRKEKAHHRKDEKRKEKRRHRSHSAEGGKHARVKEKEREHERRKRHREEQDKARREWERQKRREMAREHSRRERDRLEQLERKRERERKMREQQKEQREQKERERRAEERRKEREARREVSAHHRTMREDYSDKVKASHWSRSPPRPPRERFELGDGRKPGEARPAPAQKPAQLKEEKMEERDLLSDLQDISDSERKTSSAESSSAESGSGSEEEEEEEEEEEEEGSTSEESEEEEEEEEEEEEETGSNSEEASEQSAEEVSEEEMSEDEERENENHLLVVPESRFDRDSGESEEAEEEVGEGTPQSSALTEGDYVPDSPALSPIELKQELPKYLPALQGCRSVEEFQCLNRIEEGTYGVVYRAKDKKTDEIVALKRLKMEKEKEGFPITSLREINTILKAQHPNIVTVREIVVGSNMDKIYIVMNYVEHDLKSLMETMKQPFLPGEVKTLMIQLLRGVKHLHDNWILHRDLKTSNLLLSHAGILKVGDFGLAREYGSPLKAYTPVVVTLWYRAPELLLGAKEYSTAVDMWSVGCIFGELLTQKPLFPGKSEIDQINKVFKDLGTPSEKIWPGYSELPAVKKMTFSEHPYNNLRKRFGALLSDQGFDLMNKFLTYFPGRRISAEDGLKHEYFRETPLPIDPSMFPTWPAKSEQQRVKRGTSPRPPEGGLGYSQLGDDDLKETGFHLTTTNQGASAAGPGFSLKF
RAC-beta serine/threonine-protein kinase (Homo sapiens), sequence (P31751 whole entry): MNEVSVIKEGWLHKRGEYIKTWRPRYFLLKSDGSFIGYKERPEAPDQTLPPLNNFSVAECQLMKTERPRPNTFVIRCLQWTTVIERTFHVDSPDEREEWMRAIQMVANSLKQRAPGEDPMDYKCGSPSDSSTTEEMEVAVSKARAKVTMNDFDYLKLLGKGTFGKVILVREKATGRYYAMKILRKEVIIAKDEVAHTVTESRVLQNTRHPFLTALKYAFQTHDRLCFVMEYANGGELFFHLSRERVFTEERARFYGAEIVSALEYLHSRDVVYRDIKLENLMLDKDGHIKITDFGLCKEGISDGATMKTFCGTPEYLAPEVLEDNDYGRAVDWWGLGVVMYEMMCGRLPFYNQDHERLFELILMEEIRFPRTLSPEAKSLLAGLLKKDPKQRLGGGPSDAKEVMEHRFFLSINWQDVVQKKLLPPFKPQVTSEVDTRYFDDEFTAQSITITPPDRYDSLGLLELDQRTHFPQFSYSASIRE

Turning to `CCN1CCN(Cc2ccc(NC(=O)c3ccc(C)c(/C=C/c4cnc5[nH]ccc5c4OC)c3)cc2C(F)(F)F)CC1`, the inhibition in experiment [1] is 2.6%; in experiment [2], 14.4%; in [3], -7.3%; in [4], 9.8%; in experiment [5], 2.9%; in experiment [6], 78.1%. Besides, the inhibition is 8.5% in experiment [7], 11.8% in experiment [8], -3.9% in experiment [9] and 25.1% in experiment [10].
In the case of `CCN1CCN(Cc2ccc(NC(=O)c3ccc(C)c(Oc4ccnc5[nH]ccc45)c3)cc2C(F)(F)F)CC1`, the inhibition in [1] was 64.6%; in [2], 33.2%; in experiment [3], 7.9%; in [4], 12.5%; in experiment [5] it was -1.9%; in experiment [6] it was 39.2%. Moreover, the inhibition is 2.5% in experiment [7], -4.8% in [8], -4.6% in [9] and -1.8% in experiment [10].
